From ChEMBL document CHEMBL1140190, “Phenolic constituents of Amorpha fruticosa that inhibit NF-kappaB activation and related gene expression” (J Nat Prod, 2008)
pIC50: −log10 of the molar value. Active and inactive are the calls of the source. No cut-off for these calls is given here.

Experiments:
[1] = Inhibition of LPS-induced NF-kappaB activation in mouse RAW264.7 cells by SEAP reporter gene assay; type: cell-based
In short: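 RAW264.7 cells transiently transfected with a plasmid carrying eight κB elements driving SEAP, seeded at 5 × 10^4 cells/well, 3 h at 37 °C. Compounds in DMSO (final 0.01%) plus LPS 1 µg mL-1 for 24 h. Supernatant heated 65 °C 10 min, then SEAP buffer and p-nitrophenyl phosphate, 37 °C 4 h, OD 405 nm. Means ± SD of three experiments.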

[2] = Inhibition of TNF-alpha-induced NF-kappaB activation in human HeLa cells by SEAP reporter gene assay; type: cell-based
In short: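 HeLa cells transiently transfected with an 8×κB-SEAP reporter plasmid, seeded at 5 × 10^4 cells/well, 3 h at 37 °C. Compounds in DMSO (final 0.01%) with TNF-α 10 ng mL-1 for 24 h. Supernatant heat-treated 65 °C 10 min, substrate p-nitrophenyl phosphate, 37 °C 4 h, absorbance 405 nm. Means ± SD, three experiments.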

MCF7 [3] = assay: Induction of apoptosis in human MCF7 cells assessed as suppression of MMP9 by Western blot analysis; type: functional, cell-based
In short: (§1)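 MCF-7 cells plated at 70% confluence and incubated overnight at 37 °C. Pretreated 30 min with compounds in DMSO (final DMSO 0.001%), then stimulated with TNF-α (20 ng mL-1) for 24 h. Total lysates in NP-40 lysis buffer were resolved by 10% SDS-PAGE and immunoblotted with specific antibodies (1:1000, overnight, 4 °C). ECL detection with α-tubulin as loading control.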

MCF7 [4] = assay: Blockade of TNF-alpha-induced COX2 induction in human MCF7 cells by Western blot analysis; type: functional, cell-based; in short: as §1
MCF7 [5] = assay: Suppression of TNF-alpha-induced expression of iNOS in human MCF7 cells at 3 uM by Western blot analysis; type: functional, cell-based
In short: (§2)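 MCF-7 cells plated at 70% confluence and kept overnight at 37 °C. Compound (DMSO final 0.001%) added for 30 min, then TNF-α 20 ng mL-1 for 24 h. Total lysates run on 10% SDS-PAGE and blotted, primary antibody overnight at 4 °C, ECL detection, α-tubulin as loading control.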

MCF7 [6] = assay: Suppression of TNF-alpha-induced expression of iNOS in human MCF7 cells at 10 uM by Western blot analysis; type: functional, cell-based; in short: as §2
MCF7 [7] = assay: Induction of apoptosis in human MCF7 cells assessed as down regulation of cIAP2 by Western blot analysis; type: functional, cell-based; in short: as §1
MCF7 [8] = assay: Induction of apoptosis in human MCF7 cells assessed as down regulation of cIAP1 by Western blot analysis; type: functional, cell-based; in short: as §1
MCF7 [9] = assay: Inhibition of TNF-alpha-induced NF-kappaB DNA binding activity in human MCF7 cells by electrophoretic shift mobility assay; type: cell-based
In short: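 MCF-7 cells at 70% confluence preincubated 30 min with compounds (DMSO final 0.001%), then TNF-α 20 ng mL-1 for 60 min. Nuclear extracts from hypotonic swelling and high-salt extraction, bound 20 min at room temperature to a 32P end-labeled NF-κB oligonucleotide. Excess unlabeled NF-κB and AP-1 oligonucleotides served as competitors.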

Row | SMILES | pIC50 [1] | pIC50 [2] | Activity (MCF7 [3]) | Activity (MCF7 [4]) | Activity (MCF7 [5]) | Activity (MCF7 [6]) | Activity (MCF7 [7]) | Activity (MCF7 [8]) | Activity (MCF7 [9])
1 | COc1cc2c(cc1OC)[C@]1(O)C(=O)c3c(O)cc4c(c3O[C@@H]1CO2)C=CC(C)(C)O4 | 5.38 | 6.72 |  |  |  |  |  |  | 
2 | COc1c(C/C=C(\C)CCC=C(C)C)c(O)cc(CCc2ccccc2)c1C(=O)O | 5.61 | 5.95 |  |  |  |  |  |  | 
3 | CC(C)=CCC/C(C)=C/Cc1c(O)cc(CCc2ccccc2)c(C(=O)O)c1O | 5.50 | 5.81 |  |  |  |  |  |  | 
4 | COC1=CC(=O)[C@]2(C=C1OC)OC[C@H]1Oc3c4c(cc(O)c3C(=O)[C@H]12)OC(C)(C)C=C4 | 5.12 | 5.67 | Active | Active | Active | Active | Active | Active | Dose-dependent effect
5 | COc1c(CC=C(C)C)c(O)cc(CCc2ccccc2)c1C(=O)O | 5.52 | 5.76 |  |  |  |  |  |  | 
6 | COc1cc(CCc2ccccc2)c(C(=O)O)c(O)c1CC=C(C)C [AMORFRUTIN A] | 5.38 | 6.08 |  |  | Active | Active |  |  | Dose-dependent effect
7 | CC(C)=CCC/C(C)=C/Cc1c(O)cc(/C=C/c2ccccc2)cc1O [AMORPHASTILBOL] | 6.17 | 6.59 |  |  |  |  |  |  | 
8 | COC1=CC(=O)[C@]2(C=C1OC)OC[C@H]1Oc3c(ccc4c3C=CC(C)(C)O4)C(=O)[C@H]12 [AMORPHISPIRONONE] | 4.86 | 5.13 |  |  |  |  |  |  | 
9 | CC1=C(O)C(=O)C=C2C1=CC=C1[C@@]2(C)CC[C@@]2(C)[C@@H]3C[C@](C)(C(=O)O)CC[C@]3(C)CC[C@]12C [CELASTROL] | 6.52 | 6.82 |  |  |  |  |  |  | 
10 | COc1cc2c(cc1OC)[C@@H]1C(=O)c3ccc4c(c3O[C@@H]1CO2)C=CC(C)(C)O4 [DEGUELIN] | 5.76 | 6.66 |  |  |  |  |  |  | 
11 | COc1cc2c(cc1OC)[C@]1(O)C(=O)c3ccc4c(c3O[C@@H]1CO2)C=CC(C)(C)O4 [TEPHROSIN] | 5.70 | 6.96 | Active | Active | Active | Active | Active | Active | Dose-dependent effect
12 | CC(C)=CCC/C(C)=C/Cc1c(O)ccc(C(=O)/C=C/c2ccc(O)cc2)c1O [XANTHOANGELOL] | 5.74 | 5.99 |  |  |  |  |  |  | 
